pIC50: −log10 of the molar value.
How the values were obtained:
[1] = Inhibition of sheep brain tubulin polymerization by DAPI staining-based fluorescence assay; parameters: species or system Ovis aries
Procedure, shortened: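 Tubulin was purified by two assembly–disassembly cycles and held at ~2–3 mg/mL in MES assembly buffer with MgCl₂, EGTA and GTP, pH 6.6. Assembly was followed continuously at 37 °C by DAPI fluorescence. IC50 is the concentration halving the maximum assembly rate versus the no-compound rate; mean of three experiments. Reference agents were run the same day.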

K562 = assay: Cytotoxicity against human K562 cells after 72 hrs by CellTitre-Blue assay; format: functional; conditions: K562, 72 h
Procedure, shortened: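 Cells were kept in RPMI 1640 with 10% FCS and 1% glutamine, humidified, 37 °C, 5% CO₂. Plated at 5×10³ cells/well, grown 24 h, then exposed 72 h to compound delivered in DMSO (below 0.1% final). Viability was read by resazurin reduction over 2 h (fluorescence ex 560, em 590 nm). IC50 is the 50% signal loss relative to untreated wells; triplicate runs.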

MDA-MB-231 = assay: Cytotoxicity against human MDA-MB-231 cells after 72 hrs by CellTitre-Blue assay; format: functional; conditions: MDA-MB-231, 72 h
Procedure, shortened: (§1)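 ATCC lines grown in DMEM (4.5 g/L glucose) with 10% FCS and 1% glutamine at 37 °C, 5% CO₂. Seeded at 5×10³ cells/well and cultured 24 h. Compound added from DMSO (final <0.1%) for 72 h. Resazurin (CellTiter-Blue) added for 2 h, then fluorescence read at ex 560/em 590 nm. IC50 is the 50% fluorescence drop versus untreated cells, in triplicate.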

[2] = Cytotoxicity against human H1299 cells after 72 hrs by CellTitre-Blue assay; format: functional; conditions: NCI-H1299, 72 h; procedure, shortened: as §1
[3] = Cytotoxicity against human HCT116 cells after 72 hrs by CellTitre-Blue assay; format: functional; conditions: HCT-116, 72 h
Ovis aries = species on record: Ovis aries; assay: Inhibition of sheep brain tubulin polymerization at 10 uM by DAPI staining-based fluorescence assay
[4] = Cytotoxicity against human HCT116 cells at 10 uM after 72 hrs by CellTitre-Blue assay; format: functional; conditions: HCT-116, 72 h

Row | SMILES | pIC50 [1] | inhibition (Ovis aries) | GI50 (K562) | GI50 (MDA-MB-231) | GI50 [2] | GI50 [3] | inhibition at 10 µM [4]
1 | COc1ccc(/C=C\c2cc(OC)c(OC)c(OC)c2)cc1O [COMBRETASTATIN A4] | 5.85 | – | 4.3 nM | 3.2 nM | 5.1 nM | 2.1 nM | –
2 | COc1cc(C2=CCOc3ccc(-c4ccccc4)cc32)cc(OC)c1OC | – | < 10% | – | – | – | 400 nM | –
3 | C=C(c1ccc(OC)c(O)c1)c1cc(OC)c(OC)c(OC)c1 | 5.66 | – | 5.2 nM | 4.1 nM | 5 nM | 2.2 nM | –
4 | COc1ccc2c(c1O)OCCC2c1cc(OC)c(OC)c(OC)c1 (stereo not drawn) | 5.21 | – | 75 nM | 60 nM | 80 nM | 75 nM | –
5 | COc1ccc2c(c1N)OCCC2c1cc(OC)c(OC)c(OC)c1 (stereo not drawn) | 5.39 | – | 70 nM | 65 nM | 60 nM | 50 nM | –

Now from value to compound, other results behind:

Row | pIC50 [1] | inhibition (Ovis aries) | SMILES | GI50 (K562) | GI50 (MDA-MB-231) | GI50 [2] | GI50 [3] | inhibition at 10 µM [4]
6 | – | < 10% | COc1ccc2c(c1Br)OCC=C2c1cc(OC)c(OC)c(OC)c1 | – | – | – | 300 nM | –
7 | – | < 10% | COc1cc(C2=CCOc3cc(CO)ccc32)cc(OC)c1OC | – | – | – | – | < 10%
8 | 5.43 | – | COc1ccc2c(c1O)OCC=C2c1cc(OC)c(OC)c(OC)c1 | 32 nM | 25 nM | 15 nM | 10 nM | –
9 | 5.30 | – | COc1ccc2c(c1N)OCC=C2c1cc(OC)c(OC)c(OC)c1 | 60 nM | 65 nM | 60 nM | 50 nM | –
10 | – | < 10% | COc1cc(C2=CCOc3cc(F)ccc32)cc(OC)c1OC | – | – | – | – | < 10%
